The record followed here is ChEMBL document CHEMBL1150955, “Antimycobacterial activities of dehydrocostus lactone and its oxidation products” (1998).

In brackets after ≈: the same amount, converted by molar mass. Where only a bound is given, the exact number is not on record here.

Broadly, the MIC is the smallest concentration in the dilution series that meets the test's criterion for growth inhibition. The low end stands for a more susceptible organism, the high end for a less susceptible organism.

One assay deals with Mycobacterium avium. Briefly: Antimycobacterial activity against Mycobacterium avium by radiorespirometric bioassay. Type of assay: functional. In outline: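 MIC determined in a radiorespirometric bioassay run essentially per earlier reports; M. avium experiments usually completed within 5 days.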
With `C=C1C(=O)O[C@H]2[C@H]1[C@@H](O)[C@H](OC(=O)/C(C)=C\C)C(C)=C1C(=O)C=C(C)[C@@]12O` [PUMILIN], 128 µg/mL (≈ 342 µM) was the least that counted as inhibitory (MIC).
On the same count and under the same terms, next, `C=C1CC[C@H]2C(=C)CC[C@H]3C(=C)C(=O)O[C@@H]3[C@@H]12` [DEHYDROCOSTUSLACTONE]: 16 µg/mL (≈ 69.5 µM).

The next assay relates to Mycobacterium tuberculosis. Description: Antimycobacterial activity against Mycobacterium tuberculosis H37Rv by radiorespirometric bioassay. It counts as functional. An outline of the steps: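 Radiorespirometric bioassay giving MIC against strain H37Rv, run essentially per earlier reports; M. tuberculosis experiments usually completed in 10 days.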
In turn, `C=C1CC[C@@H]2[C@H]1[C@H]1OC(=O)C(=C)[C@@H]1CC[C@]21CO1` [DEHYDROCOSTUS LACTONE,10ALPHA(14)EPOXIDE] came in with an MIC of 64 µg/mL (≈ 260 µM).
On the same count and under the same terms, next, `C=C1CC[C@H]2C(=C)CC[C@@]3(O)C(=C)C(=O)O[C@@H]3[C@@H]12`: > 128 µg/mL; `C=C1C(=O)O[C@H]2[C@H]1[C@@H](O)[C@H](OC(=O)/C(C)=C\C)C(C)=C1C(=O)C=C(C)[C@@]12O` [PUMILIN]: 128 µg/mL (≈ 342 µM).
Still for that read-out and setting: next, `C=C1C(=O)O[C@@H]2[C@@H]3[C@@H](CC[C@]34CO4)[C@@]3(CC[C@@H]12)CO3`: 128 µg/mL (≈ 488 µM); `C=C1C(=O)O[C@@H]2[C@@H]3[C@@H](CC[C@@]34CO4)[C@]3(CC[C@@H]12)CO3`: 64 µg/mL (≈ 244 µM).
Still for that read-out and setting: next, `C=C1C(=O)O[C@@H]2[C@@H]3[C@@H](CC[C@]34CO4)C(=C)CC[C@@H]12`: 32 µg/mL (≈ 130 µM).
`C=C1C(=O)O[C@H]2[C@H]1CCC(C)=C1CC[C@@](C)(O)[C@@H]12` [MICHELIOLIDE] gave an MIC of 50 µg/mL (≈ 201 µM).
With `C=C1CC[C@@H]2[C@H]1[C@H]1OC(=O)C(=C)[C@@H]1CC[C@@]21CO1` [DEHYDROCOSTUS LACTONE,10BETA(14)EPOXIDE], the MIC is 32 µg/mL (≈ 130 µM).
On the same count and under the same terms, next, `C=C1[C@@H]2[C@H]3OC(=O)C(=C)[C@@H]3CCC(=C)[C@@H]2C[C@H]1O` [ISOZALUZANIN C]: > 128 µg/mL.
Still for that read-out and setting: next, `C=C1C(=O)O[C@@H]2[C@@H]3[C@@H](CC[C@]34CO4)[C@]3(CC[C@@H]12)CO3`: 128 µg/mL (≈ 488 µM).
Still for that read-out and setting: next, `C=C1CC[C@H]2C(=C)CC[C@H]3C(=C)C(=O)O[C@@H]3[C@@H]12` [DEHYDROCOSTUSLACTONE]: 2 µg/mL (≈ 8.68 µM).
